Test results reported in ChEMBL document CHEMBL2040798, “One-pot synthesis of novel isoindoline-1,3-dione derivatives bearing 1,2,4-triazole moiety and their preliminary biological evaluation” (Eur J Med Chem, 2012).

Assays:
[1] = system: Pyricularia grisea; assay: Growth inhibition of Phyricularia oryzae Cav. at 150 mg/mL after 48 hrs by mycelium growth rate method; format: functional; set-up: dose or concentration left out as unconfirmed; conditions: read-out: GI
[2] = Cytotoxicity against human PC3M cells after 48 hrs by MTT assay; format: functional, cell-based; conditions: PC-3M
Outline: (§1)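 MTT assay. Cells kept in DMEM with 10% FBS. HepG2 seeded at 1 × 10^4 cells/well; A549, PC-3M and MKN45 at 1.6 × 10^4 cells/well. Attachment 24 h at 37 °C. Compounds diluted in medium from 10 mM DMSO stocks; 0.1% DMSO served as negative control. Exposure 48 h at 37 °C, then MTT for 3 h. Formazan dissolved in DMSO and read at 570 nm. IC50 from a concentration series; mean of three independent experiments.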

[3] = system: MKN-45; assay: Cytotoxicity against human MKN45 cells after 48 hrs by MTT assay; format: functional, cell-based; conditions: MKN-45, 48 h; outline: as §1
[4] = system: A549; assay: Cytotoxicity against human A549 cells after 48 hrs by MTT assay; format: functional, cell-based; conditions: A549, 48 h; outline: as §1
[5] = system: HepG2; assay: Cytotoxicity against human HepG2 cells after 48 hrs by MTT assay; format: functional, cell-based; conditions: HepG2, 48 h; outline: as §1
[6] = system: HepG2; assay: Cell cycle arrest in human HepG2 cells assessed as S phase cells at 16 uM after 24 hrs by flow cytometry (reference value: 29.84%); format: functional
[7] = system: HepG2; assay: Cell cycle arrest in human HepG2 cells assessed as Sub-G0 phase cells at 8 uM after 24 hrs by flow cytometry (reference value: 2.48%); format: functional
[8] = system: HepG2; assay: Cell cycle arrest in human HepG2 cells assessed as S phase cells at 8 uM after 24 hrs by flow cytometry (reference value: 29.84%); format: functional
[9] = system: HepG2; assay: Cell cycle arrest in human HepG2 cells assessed as G2/M phase cells at 16 uM after 24 hrs by flow cytometry (reference value: 16.38%); format: functional
[10] = system: HepG2; assay: Ratio of Fluorouracil IC50 to compound IC50 for human HepG2 cells; format: functional
[11] = system: HepG2; assay: Induction of apoptosis in human HepG2 cells after 24 hrs by flow cytometry; format: functional, cell-based
[12] = system: A549; assay: Ratio of Fluorouracil IC50 to compound IC50 for human A549 cells; format: functional
[13] = system: HepG2; assay: Cell cycle arrest in human HepG2 cells assessed as G0/G1 phase cells at 4 uM after 24 hrs by flow cytometry (reference value: 54.65%); format: functional
[14] = system: HepG2; assay: Cell cycle arrest in human HepG2 cells assessed as S phase cells at 4 uM after 24 hrs by flow cytometry (reference value: 29.84%); format: functional
[15] = system: HepG2; assay: Cell cycle arrest in human HepG2 cells assessed as G2/M phase cells at 8 uM after 24 hrs by flow cytometry (reference value: 16.38%); format: functional
[16] = system: HepG2; assay: Cell cycle arrest in human HepG2 cells assessed as Sub-G0 phase cells at 16 uM after 24 hrs by flow cytometry (reference value: 2.48%); format: functional
[17] = system: HepG2; assay: Cell cycle arrest in human HepG2 cells assessed as Sub-G0 phase cells at 4 uM after 24 hrs by flow cytometry (reference value: 2.48%); format: functional
[18] = system: HepG2; assay: Cell cycle arrest in human HepG2 cells assessed as G0/G1 phase cells at 8 uM after 24 hrs by flow cytometry (reference value: 54.65%); format: functional
[19] = system: HepG2; assay: Cell cycle arrest in human HepG2 cells assessed as G2/M phase cells at 4 uM after 24 hrs by flow cytometry (reference value: 16.38%); format: functional
[20] = system: HepG2; assay: Cell cycle arrest in human HepG2 cells assessed as G0/G1 phase cells at 16 uM after 24 hrs by flow cytometry (reference value: 54.65%); format: functional

Structure (SMILES) | inhibition of growth [1] [%] | IC50 [2] [µM] | IC50 [3] [µM] | IC50 [4] [µM] | IC50 [5] [µM] | also measured
C=CCSc1nnc(CCC)n1N1C(=O)c2ccccc2C1=O | < 50 | > 200 | > 200 | > 200 | > 200 | –
CCc1nnc(SCC(=O)c2ccc(C)cc2)n1N1C(=O)c2ccccc2C1=O | < 50 | > 200 | > 200 | > 200 | > 200 | –
Cc1nnc(SCC(=O)c2ccccc2)n1N1C(=O)c2ccccc2C1=O | < 50 | > 200 | > 200 | > 200 | > 200 | –
C#CCSc1nnc(C)n1N1C(=O)c2ccccc2C1=O | ≥ 60 | > 200 | > 200 | > 200 | > 200 | –
CCOC(=O)CSc1nnc(CC)n1N1C(=O)c2ccccc2C1=O | ≥ 50 | > 200 | > 200 | > 200 | > 200 | –
CC(C)(C)C(=O)C(Oc1ccc(Cl)cc1)n1cncn1 (stereo not drawn) [TRIADIMEFON] | ≥ 80 | – | – | – | – | –
COc1cc(-c2nnc(SCC(=O)c3ccc(F)cc3)n2N2C(=O)c3ccccc3C2=O)cc(OC)c1OC | < 50 | > 200 | 126 | > 200 | > 200 | –
C=CCSc1nnc(-c2cc(OC)c(OC)c(OC)c2)n1N1C(=O)c2ccccc2C1=O | ≥ 60 | > 200 | > 200 | > 200 | > 200 | –
CCCc1nnc(SCC(=O)c2ccc(Cl)cc2)n1N1C(=O)c2ccccc2C1=O | < 50 | > 200 | > 200 | > 200 | > 200 | –
COc1cc(-c2nnc(SCC(=O)c3ccc(Br)cc3)n2N2C(=O)c3ccccc3C2=O)cc(OC)c1OC | ≥ 60 | 22.6 | 22.3 | 16.1 | 27.7 | –
O=c1[nH]cc(F)c(=O)[nH]1 [FLUOROURACIL] | – | 22.6 | 41.7 | – | – | –
Cc1ccc(C(=O)CSc2nnc(C)n2N2C(=O)c3ccccc3C2=O)cc1 | ≥ 50 | > 200 | > 200 | > 200 | > 200 | –
CCc1nnc(SCc2ccccc2)n1N1C(=O)c2ccccc2C1=O | ≥ 50 | > 200 | > 200 | > 200 | > 200 | –
CCc1nnc(SCC(=O)c2ccc(Cl)cc2)n1N1C(=O)c2ccccc2C1=O | < 50 | > 200 | > 200 | > 200 | > 200 | –
Cc1nnc(SCc2ccccc2Cl)n1N1C(=O)c2ccccc2C1=O | ≥ 60 | > 200 | > 200 | > 200 | > 200 | –
CCc1nnc(SC)n1N1C(=O)c2ccccc2C1=O | < 50 | > 200 | > 200 | > 200 | > 200 | –
C=CCSc1nnc(CC)n1N1C(=O)c2ccccc2C1=O | < 50 | > 200 | > 200 | > 200 | > 200 | –
CCOC(=O)CSc1nnc(-c2cc(OC)c(OC)c(OC)c2)n1N1C(=O)c2ccccc2C1=O | < 50 | > 200 | > 200 | > 200 | > 200 | –
CSc1nnc(C)n1N1C(=O)c2ccccc2C1=O | < 50 | > 200 | > 200 | > 200 | > 200 | –
CCc1nnc(SCC(=O)c2ccccc2)n1N1C(=O)c2ccccc2C1=O | < 50 | > 200 | > 200 | > 200 | > 200 | –

Structure (SMILES) | inhibition of growth [1] [%] | IC50 [2] [µM] | IC50 [3] [µM] | IC50 [4] [µM] | IC50 [5] [µM] | also measured
COc1cc(-c2nnc(SC)n2N2C(=O)c3ccccc3C2=O)cc(OC)c1OC | ≥ 50 | > 200 | > 200 | > 200 | > 200 | –
C#CCSc1nnc(CC)n1N1C(=O)c2ccccc2C1=O | ≥ 60 | > 200 | > 200 | > 200 | > 200 | –
CCCc1nnc(SCC(=O)c2ccccc2)n1N1C(=O)c2ccccc2C1=O | < 50 | > 200 | > 200 | > 200 | > 200 | –
CCCc1nnc(SC)n1N1C(=O)c2ccccc2C1=O | < 50 | > 200 | > 200 | > 200 | > 200 | –
COc1cc(-c2nnc(SCC(=O)c3ccc(F)c(F)c3)n2N2C(=O)c3ccccc3C2=O)cc(OC)c1OC | < 50 | 163 | > 200 | > 200 | > 200 | –
COc1cc(-c2nnc(SCC(=O)c3ccc(C)cc3)n2N2C(=O)c3ccccc3C2=O)cc(OC)c1OC | < 50 | 11.7 | 9.62 | 6.76 | 9.44 | Activity [6]: 21.07%; Activity [7]: 29.22%; Activity [8]: 17.5%; Activity [9]: 6.31%; Ratio IC50 [10]: 4; Activity [11]: Dose-dependent effect; Ratio IC50 [12]: 4; Activity [13]: 40.73%; Activity [14]: 25.41%; Activity [15]: 11.38%; Activity [16]: 32.58%; Activity [17]: 15.05%; Activity [18]: 37.45%; Activity [19]: 14.4%; Activity [20]: 36.7%
C#CCSc1nnc(CCC)n1N1C(=O)c2ccccc2C1=O | < 50 | > 200 | > 200 | > 200 | > 200 | –
C#CCSc1nnc(-c2cc(OC)c(OC)c(OC)c2)n1N1C(=O)c2ccccc2C1=O | < 50 | > 200 | > 200 | > 200 | > 200 | –
COc1cc(-c2nnc(SCC(=O)c3ccccc3C)n2N2C(=O)c3ccccc3C2=O)cc(OC)c1OC | < 50 | > 200 | > 200 | 144 | > 200 | –
COc1cc(-c2nnc(SCc3ccccc3Cl)n2N2C(=O)c3ccccc3C2=O)cc(OC)c1OC | < 50 | > 200 | > 200 | > 200 | > 200 | –
CCCc1nnc(SCc2ccccc2)n1N1C(=O)c2ccccc2C1=O | < 50 | > 200 | > 200 | > 200 | > 200 | –
COc1cc(-c2nnc(SCC(=O)c3ccc(Cl)cc3)n2N2C(=O)c3ccccc3C2=O)cc(OC)c1OC | < 50 | 20.7 | 26.6 | 9.03 | 22 | –
CCOC(=O)CSc1nnc(C)n1N1C(=O)c2ccccc2C1=O | < 50 | > 200 | > 200 | > 200 | > 200 | –
Cc1nnc(SCc2ccccc2)n1N1C(=O)c2ccccc2C1=O | < 50 | > 200 | > 200 | > 200 | > 200 | –
Cc1nnc(SCC(=O)c2ccc(Cl)cc2)n1N1C(=O)c2ccccc2C1=O | ≥ 60 | > 200 | > 200 | > 200 | > 200 | –
COc1cc(-c2nnc(SCC(=O)c3ccccc3)n2N2C(=O)c3ccccc3C2=O)cc(OC)c1OC | ≥ 60 | > 200 | > 200 | > 200 | 171 | –
COc1ccc(C(=O)CSc2nnc(-c3cc(OC)c(OC)c(OC)c3)n2N2C(=O)c3ccccc3C2=O)cc1 | < 50 | 32.8 | 37.2 | 30 | 28.7 | –
CCCc1nnc(SCc2ccccc2Cl)n1N1C(=O)c2ccccc2C1=O | < 50 | > 200 | > 200 | > 200 | > 200 | –
CCCc1nnc(SCC(=O)c2ccc(C)cc2)n1N1C(=O)c2ccccc2C1=O | ≥ 80 | > 200 | > 200 | > 200 | > 200 | –
COc1cc(-c2nnc(SCc3ccccc3)n2N2C(=O)c3ccccc3C2=O)cc(OC)c1OC | < 50 | > 200 | > 200 | > 200 | > 200 | –
